Experimental data from ChEMBL document CHEMBL4152188, “Design, synthesis and biological evaluation of C(4) substituted monobactams as antibacterial agents against multidrug-resistant Gram-negative bacteria” (Eur J Med Chem, 2018).
Converted amounts (≈) assume the structure as drawn.

Assays:
Format in all cases: functional
Pseudomonas aeruginosa [1] = assay: Antibacterial activity against IMP-4 producing Pseudomonas aeruginosa isolate 209471 after 18 hrs in presence of BPL by CLSI broth microdilution method; settings: isolate 209471, 18 h
Summary of the method: (§1)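 CLSI broth microdilution against clinical isolates (ESBL E. coli, KPC-2 MDR K. pneumoniae, IMP-4 MDR P. aeruginosa; five per species). Iron limitation: Mueller-Hinton broth supplemented with 16 mg/liter 2,2'-bipyridyl to complex iron and induce iron uptake systems. Read-out: MIC.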

Escherichia coli [2] = assay: Antibacterial activity against extended-spectrum beta-lactamase producing Escherichia coli isolate 208687 after 18 hrs in presence of BPL by CLSI broth microdilution method; settings: isolate 208687, 18 h; summary of the method: as §1
Pseudomonas aeruginosa [3] = assay: Antibacterial activity against IMP-4 producing Pseudomonas aeruginosa isolate 212886 after 18 hrs by CLSI broth microdilution method; settings: isolate 212886, 18 h
Escherichia coli [4] = assay: Selectivity index, ratio of MIC for against extended-spectrum beta-lactamase producing Escherichia coli isolate 209285 to MIC for extended-spectrum beta-lactamase producing Escherichia coli isolate 209285 in presence of BPL
Pseudomonas aeruginosa [5] = assay: Antibacterial activity against IMP-4 producing Pseudomonas aeruginosa isolate 212886 after 18 hrs in presence of BPL by CLSI broth microdilution method; settings: isolate 212886, 18 h; summary of the method: as §1
Pseudomonas aeruginosa [6] = assay: Antibacterial activity against IMP-4 producing Pseudomonas aeruginosa isolate 208247 after 18 hrs by CLSI broth microdilution method; settings: isolate 208247, 18 h
Pseudomonas aeruginosa [7] = assay: Antibacterial activity against IMP-4 producing Pseudomonas aeruginosa isolate 207272 after 18 hrs by CLSI broth microdilution method; settings: isolate 207272, 18 h
Pseudomonas aeruginosa [8] = assay: Antibacterial activity against IMP-4 producing Pseudomonas aeruginosa isolate 207272 after 18 hrs in presence of BPL by CLSI broth microdilution method; settings: isolate 207272, 18 h; summary of the method: as §1
Escherichia coli [9] = assay: Antibacterial activity against extended-spectrum beta-lactamase producing Escherichia coli isolate 212648 after 18 hrs by CLSI broth microdilution method; settings: isolate 212648, 18 h
Pseudomonas aeruginosa [10] = assay: Antibacterial activity against IMP-4 producing Pseudomonas aeruginosa isolate 209321 after 18 hrs in presence of BPL by CLSI broth microdilution method; settings: isolate 209321, 18 h; summary of the method: as §1
Escherichia coli [11] = assay: Antibacterial activity against Escherichia coli isolate 210737 after 18 hrs by CLSI broth microdilution method; settings: isolate 210737, 18 h
Klebsiella pneumoniae [12] = assay: Antibacterial activity against KPC-2 producing Klebsiella pneumoniae isolate 209632 after 18 hrs in presence of BPL by CLSI broth microdilution method; settings: isolate 209632, 18 h; summary of the method: as §1
Klebsiella pneumoniae [13] = assay: Antibacterial activity against KPC-2 producing Klebsiella pneumoniae isolate 212229 after 18 hrs by CLSI broth microdilution method; settings: isolate 212229, 18 h
Klebsiella pneumoniae [14] = assay: Selectivity index, ratio of MIC for against KPC-2 producing Klebsiella pneumoniae isolate 212229 to MIC for against KPC-2 producing Klebsiella pneumoniae isolate 212229 in presence of BPL
Escherichia coli [15] = assay: Selectivity index, ratio of MIC for against extended-spectrum beta-lactamase producing Escherichia coli isolate 212648 to MIC for extended-spectrum beta-lactamase producing Escherichia coli isolate 212648 in presence of BPL
Klebsiella pneumoniae [16] = assay: Antibacterial activity against KPC-2 producing Klebsiella pneumoniae isolate 212423 after 18 hrs by CLSI broth microdilution method; settings: isolate 212423, 18 h
Escherichia coli [17] = assay: Selectivity index, ratio of MIC for against extended-spectrum beta-lactamase producing Escherichia coli isolate 106342 to MIC for extended-spectrum beta-lactamase producing Escherichia coli isolate 106342 in presence of BPL
Klebsiella pneumoniae [18] = assay: Selectivity index, ratio of MIC for against KPC-2 producing Klebsiella pneumoniae isolate 209632 to MIC for against KPC-2 producing Klebsiella pneumoniae isolate 209632 in presence of BPL
Klebsiella pneumoniae [19] = assay: Antibacterial activity against KPC-2 producing Klebsiella pneumoniae isolate 209735 after 18 hrs in presence of BPL by CLSI broth microdilution method; settings: isolate 209735, 18 h; summary of the method: as §1
Klebsiella pneumoniae [20] = assay: Antibacterial activity against KPC-2 producing Klebsiella pneumoniae isolate 212229 after 18 hrs in presence of BPL by CLSI broth microdilution method; settings: isolate 212229, 18 h; summary of the method: as §1
Escherichia coli [21] = assay: Antibacterial activity against extended-spectrum beta-lactamase producing Escherichia coli isolate 209285 after 18 hrs by CLSI broth microdilution method; settings: isolate 209285, 18 h
Escherichia coli [22] = assay: Antibacterial activity against extended-spectrum beta-lactamase producing Escherichia coli isolate 209285 after 18 hrs in presence of BPL by CLSI broth microdilution method; settings: isolate 209285, 18 h; summary of the method: as §1
Klebsiella pneumoniae [23] = assay: Selectivity index, ratio of MIC for against KPC-2 producing Klebsiella pneumoniae isolate 212232 to MIC for against KPC-2 producing Klebsiella pneumoniae isolate 212232 in presence of BPL
Klebsiella pneumoniae [24] = assay: Selectivity index, ratio of MIC for against KPC-2 producing Klebsiella pneumoniae isolate 212423 to MIC for against KPC-2 producing Klebsiella pneumoniae isolate 212423 in presence of BPL
Escherichia coli [25] = assay: Selectivity index, ratio of MIC for against extended-spectrum beta-lactamase producing Escherichia coli isolate 208687 to MIC for extended-spectrum beta-lactamase producing Escherichia coli isolate 208687 in presence of BPL
Pseudomonas aeruginosa [26] = assay: Antibacterial activity against IMP-4 producing Pseudomonas aeruginosa isolate 209471 after 18 hrs by CLSI broth microdilution method; settings: isolate 209471, 18 h
Pseudomonas aeruginosa [27] = assay: Antibacterial activity against IMP-4 producing Pseudomonas aeruginosa isolate 209321 after 18 hrs by CLSI broth microdilution method; settings: isolate 209321, 18 h
Escherichia coli [28] = assay: Antibacterial activity against extended-spectrum beta-lactamase producing Escherichia coli isolate 106342 after 18 hrs in presence of BPL by CLSI broth microdilution method; settings: isolate 106342, 18 h; summary of the method: as §1
Klebsiella pneumoniae [29] = assay: Selectivity index, ratio of MIC for against KPC-2 producing Klebsiella pneumoniae isolate 209735 to MIC for against KPC-2 producing Klebsiella pneumoniae isolate 209735 in presence of BPL
Escherichia coli [30] = assay: Antibacterial activity against extended-spectrum beta-lactamase producing Escherichia coli isolate 208687 after 18 hrs by CLSI broth microdilution method; settings: isolate 208687, 18 h
Klebsiella pneumoniae [31] = assay: Antibacterial activity against KPC-2 producing Klebsiella pneumoniae isolate 212232 after 18 hrs by CLSI broth microdilution method; settings: isolate 212232, 18 h
Pseudomonas aeruginosa [32] = assay: Antibacterial activity against IMP-4 producing Pseudomonas aeruginosa isolate 208247 after 18 hrs in presence of BPL by CLSI broth microdilution method; settings: isolate 208247, 18 h; summary of the method: as §1
Escherichia coli [33] = assay: Antibacterial activity against extended-spectrum beta-lactamase producing Escherichia coli isolate 212648 after 18 hrs in presence of BPL by CLSI broth microdilution method; settings: isolate 212648, 18 h; summary of the method: as §1
Escherichia coli [34] = assay: Antibacterial activity against Escherichia coli isolate 210737 after 18 hrs in presence of BPL by CLSI broth microdilution method; settings: isolate 210737, 18 h; summary of the method: as §1
Klebsiella pneumoniae [35] = assay: Antibacterial activity against KPC-2 producing Klebsiella pneumoniae isolate 209632 after 18 hrs by CLSI broth microdilution method; settings: isolate 209632, 18 h
Escherichia coli [36] = assay: Selectivity index, ratio of MIC for against Escherichia coli isolate 210737 to MIC for Escherichia coli isolate 210737 in presence of BPL
Klebsiella pneumoniae [37] = assay: Antibacterial activity against KPC-2 producing Klebsiella pneumoniae isolate 212232 after 18 hrs in presence of BPL by CLSI broth microdilution method; settings: isolate 212232, 18 h; summary of the method: as §1
Klebsiella pneumoniae [38] = assay: Antibacterial activity against KPC-2 producing Klebsiella pneumoniae isolate 209735 after 18 hrs by CLSI broth microdilution method; settings: isolate 209735, 18 h
Escherichia coli [39] = assay: Antibacterial activity against extended-spectrum beta-lactamase producing Escherichia coli isolate 106342 after 18 hrs by CLSI broth microdilution method; settings: isolate 106342, 18 h
Klebsiella pneumoniae [40] = assay: Antibacterial activity against KPC-2 producing Klebsiella pneumoniae isolate 212423 after 18 hrs in presence of BPL by CLSI broth microdilution method; settings: isolate 212423, 18 h; summary of the method: as §1

MIC (Pseudomonas aeruginosa [1]) | MIC (Escherichia coli [2]) | MIC (Pseudomonas aeruginosa [3]) | MIC (Pseudomonas aeruginosa [5]) | MIC (Pseudomonas aeruginosa [6]) | MIC (Pseudomonas aeruginosa [7]) | MIC (Pseudomonas aeruginosa [8]) | MIC (Escherichia coli [9]) | MIC (Pseudomonas aeruginosa [10]) | MIC (Escherichia coli [11]) | MIC (Klebsiella pneumoniae [12]) | MIC (Klebsiella pneumoniae [13]) | MIC (Klebsiella pneumoniae [16]) | MIC (Klebsiella pneumoniae [19]) | MIC (Klebsiella pneumoniae [20]) | MIC (Escherichia coli [21]) | MIC (Escherichia coli [22]) | Compound | Selectivity Index (Klebsiella pneumoniae [14]) | Selectivity Index (Klebsiella pneumoniae [18]) | Selectivity Index (Klebsiella pneumoniae [23]) | other results
> 64 µg/mL | 1 µg/mL | > 64 µg/mL | > 64 µg/mL | > 64 µg/mL | > 64 µg/mL | 64 µg/mL | 8 µg/mL (≈ 13.6 µM) | > 64 µg/mL | 1 µg/mL (≈ 1.7 µM) | 1 µg/mL | 8 µg/mL (≈ 13.6 µM) | 4 µg/mL (≈ 6.82 µM) | 1 µg/mL | 1 µg/mL | 16 µg/mL (≈ 27.3 µM) | 8 µg/mL | CC(C)C(O/N=C(\C(=O)NC1C(=O)N(S(=O)(=O)O)C12CCOCC2)c1csc(N)n1)c1cc(=O)c(O)cn1O (stereo not given) | 8 | 4 | 32 | Selectivity Index (Escherichia coli [4]): 2; Selectivity Index (Escherichia coli [15]): 4; Selectivity Index (Escherichia coli [17]): 2; Selectivity Index (Klebsiella pneumoniae [24]): 2; Selectivity Index (Escherichia coli [25]): 4; MIC (Pseudomonas aeruginosa [26]): > 64 µg/mL; MIC (Pseudomonas aeruginosa [27]): > 64 µg/mL; MIC (Escherichia coli [28]): 4 µg/mL; Selectivity Index (Klebsiella pneumoniae [29]): 4; MIC (Escherichia coli [30]): 4 µg/mL (≈ 6.82 µM); MIC (Klebsiella pneumoniae [31]): 2 µg/mL (≈ 3.41 µM); MIC (Pseudomonas aeruginosa [32]): 64 µg/mL; MIC (Escherichia coli [33]): 2 µg/mL; MIC (Escherichia coli [34]): 1 µg/mL; MIC (Klebsiella pneumoniae [35]): 4 µg/mL (≈ 6.82 µM); Selectivity Index (Escherichia coli [36]): 1; MIC (Klebsiella pneumoniae [37]): 0.06 µg/mL; MIC (Klebsiella pneumoniae [38]): 4 µg/mL (≈ 6.82 µM); MIC (Escherichia coli [39]): 8 µg/mL (≈ 13.6 µM); MIC (Klebsiella pneumoniae [40]): 2 µg/mL
> 64 µg/mL | > 64 µg/mL | > 64 µg/mL | > 64 µg/mL | > 64 µg/mL | > 64 µg/mL | > 64 µg/mL | > 64 µg/mL | > 64 µg/mL | > 64 µg/mL | > 64 µg/mL | > 64 µg/mL | > 64 µg/mL | > 64 µg/mL | > 64 µg/mL | > 64 µg/mL | > 64 µg/mL | CC(C)C(O/N=C(\C(=O)NC1C(=O)N(S(=O)(=O)O)C1(CF)CF)c1csc(N)n1)c1cc(=O)c(O)cn1O (stereo not given) | 8 | 8 | 8 | Selectivity Index (Klebsiella pneumoniae [24]): 8; MIC (Pseudomonas aeruginosa [26]): > 64 µg/mL; MIC (Pseudomonas aeruginosa [27]): > 64 µg/mL; MIC (Escherichia coli [28]): > 64 µg/mL; Selectivity Index (Klebsiella pneumoniae [29]): 8; MIC (Escherichia coli [30]): > 64 µg/mL; MIC (Klebsiella pneumoniae [31]): 32 µg/mL (≈ 55.1 µM); MIC (Pseudomonas aeruginosa [32]): 64 µg/mL; MIC (Escherichia coli [33]): > 64 µg/mL; MIC (Escherichia coli [34]): > 64 µg/mL; MIC (Klebsiella pneumoniae [35]): > 64 µg/mL; MIC (Klebsiella pneumoniae [37]): 4 µg/mL; MIC (Klebsiella pneumoniae [38]): > 64 µg/mL; MIC (Escherichia coli [39]): > 64 µg/mL; MIC (Klebsiella pneumoniae [40]): > 64 µg/mL
